# This excerpt belongs to a sample that is enriched for hits.
# UCH37 inh: blocks the human deubiquitinase UCH37 | purified proteasome/UCH37, Ub-AMC cleavage fluorescence | Q9Y5K5 | AID 588478 | 330,000 compounds, 0.33% hits | inhibition, % (concentration not given with the values);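 active means mean inhibition over replicate wells above about 20%, limit read from the data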;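 further: 0% = compound-free wells with enzyme and 100% = wells lacking proteasome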
# Target sequence (Q9Y5K5 whole entry, looked up): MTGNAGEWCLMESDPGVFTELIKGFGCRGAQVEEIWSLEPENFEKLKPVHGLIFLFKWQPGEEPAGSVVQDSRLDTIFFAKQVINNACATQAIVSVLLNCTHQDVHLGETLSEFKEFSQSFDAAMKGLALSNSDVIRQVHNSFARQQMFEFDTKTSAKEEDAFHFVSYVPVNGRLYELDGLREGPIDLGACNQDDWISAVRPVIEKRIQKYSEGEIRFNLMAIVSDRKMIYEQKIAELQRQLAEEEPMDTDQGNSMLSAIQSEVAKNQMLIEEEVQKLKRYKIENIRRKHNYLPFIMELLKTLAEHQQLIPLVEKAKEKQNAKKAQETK
#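 Schedule: 30 min plus 25 min, room temperature / Material: human UCH37 within purified proteasomes / Technique: AMC fluorescence intensity at 355/460 nm / Buffer or medium: pH 7.4 Tris-HCl (50 mM) with ovalbumin, ATP-MgCl2, DTT / Controls: wells without proteasome as full block, compound-free enzyme plus substrate as uninhibited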
# UPR CHOP act: apoptotic UPR (CHOP) activation; CHO-CHOP luciferase reporter, luminescence; percent of tunicamycin response over DMSO baseline; 330,000 compounds, 0.34% hits; activation, % at 10 µM;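 active means at 10 µM dose, activation of 40% or more, normalized to positive control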;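 further: 100% = tunicamycin at 10 µg/mL and 0% = DMSO alone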
#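 Material: CHO-CHOP cells, stable luciferase reporter of PERK-eIF2a-CHOP signalling; quantity: 500 reporter cells seeded per well; buffer or medium: F12 medium containing 10% fetal bovine serum; compound: one dose, 10 µM in 0.5% DMSO; incubation: 6 h compound treatment, 37 °C; measured by: Steady-Glo luciferase luminescence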
# UPR XBP1 act: activators of adaptive arm of unfolded protein response (XBP1); AID 463104; 330,000 compounds, 0.33% hits; activation, % at 20 µM; CHO-XBP1 luciferase reporter, IRE1-XBP1 UPR activation, luminescence; percent of tunicamycin response, DMSO as zero;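 active means versus positive control, 20 µM dose yields 30% or more activation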;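 further: 100% = tunicamycin at 10 µg/mL and 0% = DMSO only wells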
#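 Signal: luciferase luminescence; Assay system: CHO-XBP1 luciferase reporter cells; Amount: one thousand reporter cells per well; Dosing: 20 µM single concentration, DMSO 1%; Benchmarks: high control tunicamycin 10 µg/mL final, low control DMSO vehicle only; Schedule: 6 h compound exposure at 37 °C, 5% CO2; Evaluation: percent activation relative to tunicamycin reference.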
# CHOP inh: inhibitors of CHOP induction in ER stress response; 220,000 compounds, 3.8% hits; inhibition, % at 10 µM; CHO-K1 CHOP-promoter luciferase, tunicamycin-induced, 15-18 h; AID 2732;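 active means compounds that reduced the stress-induced luciferase reporter signal by more than about 70% of percent inhibition, limit read from the data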;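 further: 0% = tunicamycin plus vehicle and 100% = wells without tunicamycin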
# Fh CTSL1 inh: cathepsin L1 inhibition, PFM18AAP counter-screen | inhibition, % at 5.96 µM | 300,000 compounds, 0.49% hits | recombinant F. hepatica cathepsin L1, Z-Leu-Arg-MCA fluorescence;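 active means inhibition above the mean of all tested compounds plus 3 SD, set per screening campaign, cut at about 17% in these data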;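 further: 0% = plate median of test compound wells and 100% = 1 µM Z-Phe-Ala-diazomethylketone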
# CHOP inh conf: confirmation of CHOP induction inhibitors; shares compounds with CHOP inh; CHO-CHOP promoter luciferase reporter, tunicamycin-induced, luminescence; inhibition, % at 10 µM; 2,100 compounds, 45% hits; AID 504437;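 active means mean of three repeat readings of reporter signal inhibition above a set limit, cut at about 70% in these data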;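 further: 0% = tunicamycin plus vehicle and 100% = wells lacking tunicamycin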
# * = called active by the depositor; . = no result given.
SMILES,UCH37 inh,UPR CHOP act,UPR XBP1 act,CHOP inh,Fh CTSL1 inh,CHOP inh conf
Cc1ccc(C2=NN(S(=O)(=O)c3ccccc3)C(c3ccccc3O)C2)cc1 (stereo unspecified),5,.,.,106*,.,38
NC(=O)CC(NC(=O)Cc1cccc2ccccc12)c1ccc(NCc2ccccc2)c([N+](=O)[O-])c1 (stereo unspecified),.,1,0,101*,3,91*
Cc1cc(C)n2nc(C(=O)NN=Cc3ccccc3C)nc2n1,4,.,.,.,.,.
CCCCC1=CC2=C(c3ccco3)C(=O)C(C)(OC(=O)c3ccc(OC)cc3)C(=O)C2=CN1Cc1ccc2c(c1)OCO2 (stereo unspecified),.,4,6,102*,1,24
Cc1cccc(NC2=C/C(=N/S(=O)(=O)c3cccs3)c3ccccc3C2=O)c1,.,.,.,106*,54*,114*
O=S1(=O)C=C(Sc2nc3cc(Cl)ccc3o2)c2ccccc21,3,-9,-5,.,-2,138*
CC(=NNC(=O)c1ccc(C)s1)c1cccnc1,3,.,.,.,.,.
COc1ccc(C)cc1N1C(=N)/C(=C2/Nc3ccccc3S2)C(c2ccccc2)C1=O (stereo unspecified),-8,.,.,98*,-3,-15
CNC(=O)c1nnsc1S(=O)c1ccc(Cl)cc1 (stereo unspecified),4,-11,-10,107*,.,8
CC(C)(C)c1ccc(-c2noc(CCC(N)=O)n2)cc1,4,-9,-5,100*,-3,113*
Nc1ccc(SC(F)(F)F)cc1C(=O)c1ccccc1,1,1,3,104*,-1,111*
C=CCOc1ccc(C(CC)=NO)cc1OC,0,.,.,.,.,.
O=C(Nc1cccc(-c2nc3ccccc3[nH]2)c1)c1cccc(NC(=O)c2ccco2)c1,-39,8,-2,107*,-1,-20
CC(=O)Nc1ccc(-c2cn3cc(C)ccc3n2)cc1,-28,1,1,17,0,.
Cc1cccc(-c2noc(CCC(=O)Nc3ccccc3)n2)c1,3,-1,-2,17,0,.
CC(C)CCn1c(N2CCN(c3cccc(Cl)c3)CC2)nc2c1c(=O)[nH]c(=O)n2C,1,5,5,106*,2,66
COc1cccc(C=Nn2c(=S)n(C)c3ccccc32)c1OC,4,.,.,.,.,.
Cc1nc2ccc(N=NC3=C(O)CC(C)(C)CC3=O)cc2s1,17,5,-1,-5,1,.
CCOC(=O)c1c(C)nc2ccccc2c1-c1ccccc1,2,0,-1,36,0,.
O=C(N/N=C/c1c[nH]c2ccccc12)C1CC1(c1ccccc1)c1ccccc1 (stereo unspecified),.,4,-1,100*,-1,34
CC(=NNC(=O)c1ccccc1)c1ccc(-n2ccnc2)cc1,1,.,.,.,.,.
CCOC(=O)c1sc(NC(=O)CN2C(=O)c3cccc4cccc(c34)C2=O)nc1C,-2,0,-4,16,-2,.
C[N+](C)(C)CC(=O)NN=Cc1c2ccccc2cc2ccccc12,1,.,.,.,.,.
CC(C)(C)OC(=O)NN=C/C=C/c1ccc2c(c1)OCO2,-1,.,.,.,.,.
O=C(CCl)Nc1cn(-c2ccccc2)nc1-c1ccccc1,4,6,-5,107*,82*,106*
SMILES,UCH37 inh,UPR CHOP act,UPR XBP1 act,CHOP inh,Fh CTSL1 inh,CHOP inh conf
O=[N+]([O-])c1cc(Cl)c2cccnc2c1O,16,0,2,-6,6,.
Fc1cccc(-c2nnn3c2nc(Cl)c2ccccc23)c1,-66,.,.,103*,.,127*
COc1cc2c(cc1OC)C(c1ccccc1)N(C(=O)CCl)CC2 (stereo unspecified),1,-3,-7,111*,31*,117*
CCOC(=O)c1ccc(NC(=O)Nc2ccc(OC)c(OC)c2)cc1,5,1,-2,12,3,.
CC(C)(C)C(=O)NC(NC(=S)Nc1sc2c(c1C#N)CCCC2)C(Cl)(Cl)Cl (stereo unspecified),8,-1,-2,97*,1,74*
C=CCOC(=O)C1=C(C)NC(SCC(=O)Nc2ccccc2)=C(C#N)C1c1ccco1 (stereo unspecified),-161,6,-1,104*,7,116*
O=C1c2cccc3cccc(c23)C(=O)N1c1ccc(O)cc1,-15,2,0,.,-3,.
CC(CC(=O)Nc1ccc(Cl)cc1Cl)=NNC(N)=S,1,.,.,.,.,.
O=C(Nc1ccc(Br)c(C(F)(F)F)c1)c1ccc(C(F)(F)F)cc1,2,15,8,102*,2,98*
Cc1ccc(-c2cc(-c3ccccc3C)[nH]n2)c(O)c1,-1,9,4,102*,3,9
NNC(=O)CSc1cccc2cccnc12,-11,1,0,23,4,.
Cc1ccc2nc(C(Cl)(Cl)Cl)nc(NN=Cc3ccncc3)c2c1,9,.,.,.,.,.
O=C(NN=Cc1ccc(Cl)cc1Cl)c1ccncc1,3,.,.,.,.,.
C=CCn1c(SCC(=O)c2[nH]c(C)c(C(=O)OC)c2C)nc2scc(-c3ccc(OC)c(OC)c3)c2c1=O,-15,.,.,102*,-2,120*
COCCn1c(C)cc(C2=NNC(=Nc3ccc(Cl)cc3Cl)SC2)c1C,6,0,0,31,5,.
O=C(NN=C1CCCc2ccccc21)c1cc([N+](=O)[O-])cc([N+](=O)[O-])c1,5,.,.,.,.,.
CCOC(=O)C1=C(C)N=c2sc(=Cc3ccco3)c(=O)n2C1c1cccc(OC)c1 (stereo unspecified),1,.,.,.,.,.
CC1=CC(C)(C)N(C(=O)c2ccc(F)cc2)c2cc3c(cc21)OCO3,4,-4,9,98*,1,71*
CN1C(=O)/C(=C/c2cc(N=Nc3ccccc3)ccc2O)SC1=S,9,-1,-1,104*,6,104*
COC(=O)C(Nc1ccccc1Cl)(c1cc(C)c(O)c(C)c1)C(F)(F)F (stereo unspecified),-6,1,-1,109*,7,97*
C=CCN1C(=O)C(C)SC1=NS(=O)(=O)c1ccc(Cl)cc1 (stereo unspecified),3,.,.,.,.,.
Cc1ccn2cc(-c3cc4ccccc4oc3=O)nc2c1,-26,.,.,105*,.,88*
